Experimental data: ChEMBL document CHEMBL3124864, “Development of antimycobacterial tetrahydrothieno[2,3-c]pyridine-3-carboxamides and hexahydrocycloocta[b]thiophene-3-carboxamides: Molecular modification from known antimycobacterial lead” (Eur J Med Chem, 2014)
In brackets after ≈: the same amount, converted by molar mass.

Columns and labels:
[1] = system: Mycobacterium tuberculosis; experiment: Antitubercular activity against Mycobacterium tuberculosis H37Rv ATCC 27294 after 28 days by two-fold serial dilution method; assay type: functional; settings: H37Rv ATCC 27294, 672 h
Procedure, shortened: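 Agar dilution on Middlebrook 7H11 with OADC, compound incorporated as two-fold serial dilutions. Inoculum from fresh 7H11/OADC slants, adjusted to 1 mg/mL wet weight in 0.05% Tween 80 saline and diluted 10^-2 to about 10⁷ cfu/mL, then spotted onto the drug-containing agar. Growth read after 28 days. MIC taken as the lowest concentration giving complete inhibition.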

[2] = system: Mycobacterium tuberculosis; experiment: Antitubercular activity against Mycobacterium tuberculosis H37Rv ATCC 27294 after 28 days by two-fold serial dilution method in presence of efflux pump inhibitor verapamil; assay type: functional; settings: H37Rv ATCC 27294, 672 h
[3] = Cytotoxicity against mouse RAW264.7 cells assessed as growth inhibition at 50 uM after 72 hrs by MTT assay; assay type: cell-based; settings: read-out: GI
Procedure, shortened: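 RAW 264.7 cells were exposed to compound for 72 h. Viability was read as cellular conversion of MTT to formazan using a non-radioactive cell proliferation kit. Results were expressed as percentage growth inhibition.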

[4] = Selectivity index of cytotoxicity against mouse RAW264.7 cells to antitubercular activity against Mycobacterium tuberculosis H37Rv ATCC 27294; assay type: toxicity, cell-based; settings: read-out: Selectivity Index

Row | Structure (SMILES) | MIC [1] [µM] | MIC [2] [µM] | inhibition at 72 h, 50 µM [3] [%] | selectivity ratio [4]
1 | CC(=O)N1CCc2c(sc(NC(=O)C3CCCCC3)c2C(N)=O)C1 | 71.4 (≈ 25 µg/mL) |  |  | 
2 | CN1CCc2c(sc(NC(=O)C3CCCCC3)c2C(N)=O)C1 | 7.76 (≈ 2.49 µg/mL) | 2.58 | 18.3 | 
3 | CC(=O)N1CCc2c(sc(NC(=O)c3cccs3)c2C(N)=O)C1 | 9.15 (≈ 3.2 µg/mL) | 4.57 |  | 13
4 | CC(=O)Nc1sc2c(c1C(N)=O)CCCCCC2 | 18.7 (≈ 4.99 µg/mL) | 9.36 | 24.6 | 
5 | NC(=O)c1c(NC(=O)c2ccccc2)sc2c1CCCCCC2 | 15.2 (≈ 4.99 µg/mL) | 5.06 | 26.6 | 
6 | COc1ccccc1C(=O)Nc1sc2c(c1C(N)=O)CCCCCC2 | 13.9 (≈ 4.99 µg/mL) | 6.96 | 24.8 | 
7 | NC(=O)c1c(NC(=O)c2cccc([N+](=O)[O-])c2)sc2c1CCCCCC2 | 16.7 (≈ 6.24 µg/mL) | 16.7 | 36.1 | 
8 | Cc1ccc(C(=O)Nc2sc3c(c2C(N)=O)CCCCCC3)cc1 | 4.54 (≈ 1.55 µg/mL) | 2.27 | 20.5 | 
9 | NC(=O)c1c(NC(=O)c2ccc(Oc3ccccc3)cc2)sc2c1CCCCCC2 | 3.7 (≈ 1.56 µg/mL) | 1.23 | 22.2 | > 10
10 | NC(=O)c1c(NC(=O)c2cccc3ccccc23)sc2c1CCCCCC2 | 13.2 (≈ 4.99 µg/mL) | 3.29 | 28.3 | 
11 | NC(=O)c1c(NC(=O)C2CC2)sc2c1CCCCCC2 | 17.1 (≈ 4.99 µg/mL) | 8.53 | 16.9 | 
12 | NC(=O)c1c(NC(=O)C2CCCC2)sc2c1CCCCCC2 | 9.73 (≈ 3.12 µg/mL) | 9.73 | 18.3 | 
13 | NC(=O)c1c(NC(=O)C2CCCCC2)sc2c1CCCCCC2 | 9.33 (≈ 3.12 µg/mL) | 3.11 | 16.6 | 
14 | CC(=O)N1CCc2c(sc(NC(=O)c3ccccc3)c2C(N)=O)C1 | 72.7 (≈ 24.9 µg/mL) |  |  | 
15 | COc1ccccc1C(=O)Nc1sc2c(c1C(N)=O)CCN(C(C)=O)C2 | 66.8 (≈ 25 µg/mL) |  |  | 
16 | CC(=O)N1CCc2c(sc(NC(=O)c3cccc([N+](=O)[O-])c3)c2C(N)=O)C1 | 64.3 (≈ 25 µg/mL) |  |  | 
17 | CC(=O)N1CCc2c(sc(NC(=O)c3ccc(C)cc3)c2C(N)=O)C1 | 69.8 (≈ 24.9 µg/mL) |  |  | 

Row | Structure (SMILES) | MIC [1] [µM] | MIC [2] [µM] | inhibition at 72 h, 50 µM [3] [%] | selectivity ratio [4]
18 | CC(=O)N1CCc2c(sc(NC(=O)c3ccc(Oc4ccccc4)cc3)c2C(N)=O)C1 | 57.3 (≈ 25 µg/mL) |  |  | 
19 | CC(=O)N1CCc2c(sc(NC(=O)c3cccc4ccccc34)c2C(N)=O)C1 | 63.5 (≈ 25 µg/mL) |  |  | 
20 | CC(=O)N1CCc2c(sc(NC(=O)C3CC3)c2C(N)=O)C1 | 81.2 (≈ 24.9 µg/mL) |  |  | 
21 | CC(=O)N1CCc2c(sc(NC(=O)C3CCCC3)c2C(N)=O)C1 | 74.4 (≈ 25 µg/mL) |  |  | 
22 | CC(=O)Nc1sc2c(c1C(N)=O)CCN(C)C2 | 39.4 (≈ 9.99 µg/mL) |  |  | 
23 | CN1CCc2c(sc(NC(=O)c3ccccc3)c2C(N)=O)C1 | 37.9 (≈ 11.9 µg/mL) |  |  | 
24 | COc1ccccc1C(=O)Nc1sc2c(c1C(N)=O)CCN(C)C2 | 36.1 (≈ 12.5 µg/mL) |  |  | 
25 | CN1CCc2c(sc(NC(=O)c3cccc([N+](=O)[O-])c3)c2C(N)=O)C1 | 34.6 (≈ 12.5 µg/mL) |  |  | 
26 | Cc1ccc(C(=O)Nc2sc3c(c2C(N)=O)CCN(C)C3)cc1 | 37.9 (≈ 12.5 µg/mL) |  |  | 
27 | CN1CCc2c(sc(NC(=O)c3ccc(Oc4ccccc4)cc3)c2C(N)=O)C1 | 30.6 (≈ 12.5 µg/mL) |  |  | 
28 | CN1CCc2c(sc(NC(=O)c3cccc4ccccc34)c2C(N)=O)C1 | 17.1 (≈ 6.24 µg/mL) | 8.53 | 28.4 | 
29 | CN1CCc2c(sc(NC(=O)C3CC3)c2C(N)=O)C1 | 5.57 (≈ 1.56 µg/mL) | 2.78 | 22.2 | 
30 | CN1CCc2c(sc(NC(=O)C3CCCC3)c2C(N)=O)C1 | 5.06 (≈ 1.56 µg/mL) | 5.06 | 18.2 | 
31 | CC(=O)Nc1sc2c(c1C(N)=O)CCN(C(C)=O)C2 | 88.6 (≈ 24.9 µg/mL) |  |  | 
32 | O=C(O)c1cn(C2CC2)c2cc(N3CCNCC3)c(F)cc2c1=O [CIPROFLOXACIN] | 9.41 (≈ 3.12 µg/mL) | 9.41 |  | 
33 | CC[C@@H](CO)NCCN[C@@H](CC)CO [ETHAMBUTOL] | 7.64 (≈ 1.56 µg/mL) | 3.82 |  | 
34 | NNC(=O)c1ccncc1 [ISONIAZID] | 0.72 (≈ 0.0987 µg/mL) | 0.72 |  | 
